In ChEMBL document CHEMBL2016564, “Conformationally restricted novel pyrazole derivatives: synthesis of 1,8-disubstituted 5,5-dimethyl-4,5-dihydro-1H-benzo[g]indazoles as a new class of PDE4 inhibitors” (Bioorg Med Chem Lett, 2012):

Tests used:
[1] = target: T1, 3',5'-cyclic-AMP phosphodiesterase 4B (Homo sapiens, UniProt Q07343); assay: Inhibition of recombinant His-tagged PDE4B expressed in Sf9 cells using cAMP as substrate at 30 uM preincubated for 15 mins prior substrate addition measured after 1 hr by […]
T1 sequence (Q07343 whole entry): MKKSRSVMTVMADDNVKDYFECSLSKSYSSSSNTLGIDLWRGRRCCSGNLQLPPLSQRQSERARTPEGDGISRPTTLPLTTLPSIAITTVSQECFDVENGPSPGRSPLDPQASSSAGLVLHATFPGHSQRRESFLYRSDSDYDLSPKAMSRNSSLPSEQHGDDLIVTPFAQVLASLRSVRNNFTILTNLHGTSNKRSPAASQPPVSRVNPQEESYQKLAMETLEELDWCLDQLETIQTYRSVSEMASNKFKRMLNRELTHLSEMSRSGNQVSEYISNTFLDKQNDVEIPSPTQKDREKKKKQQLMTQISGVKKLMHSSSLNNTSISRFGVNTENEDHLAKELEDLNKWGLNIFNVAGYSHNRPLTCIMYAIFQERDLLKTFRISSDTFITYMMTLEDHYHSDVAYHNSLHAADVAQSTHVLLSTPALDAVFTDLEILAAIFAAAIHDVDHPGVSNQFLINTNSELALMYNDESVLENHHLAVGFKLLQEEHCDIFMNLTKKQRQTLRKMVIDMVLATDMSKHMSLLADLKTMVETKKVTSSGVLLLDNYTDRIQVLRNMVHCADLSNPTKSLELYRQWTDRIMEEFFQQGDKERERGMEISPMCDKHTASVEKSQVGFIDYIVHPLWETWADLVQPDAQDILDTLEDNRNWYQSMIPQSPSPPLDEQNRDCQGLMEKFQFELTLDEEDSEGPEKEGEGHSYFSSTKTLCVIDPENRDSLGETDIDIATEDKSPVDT
Summary of the method: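 In-house purified PDE4B (10 ng) was preincubated 15 min with compound or DMSO vehicle, followed by 1 h with cAMP substrate. After stop solution, detection reagent was applied for 10 min in the dark and luminescence (RLU) was read. % inhibition was taken against vehicle-control RLU and reported as the average with SD.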

[2] = target: 3',5'-cyclic-AMP phosphodiesterase 4D (Homo sapiens) (UniProt Q08499); assay: Inhibition of PDE4D using cAMP as substrate at 30 uM preincubated for 15 mins prior substrate addition measured after 1 hr by […]
Sequence of 3',5'-cyclic-AMP phosphodiesterase 4D (Homo sapiens) (Q08499 whole entry): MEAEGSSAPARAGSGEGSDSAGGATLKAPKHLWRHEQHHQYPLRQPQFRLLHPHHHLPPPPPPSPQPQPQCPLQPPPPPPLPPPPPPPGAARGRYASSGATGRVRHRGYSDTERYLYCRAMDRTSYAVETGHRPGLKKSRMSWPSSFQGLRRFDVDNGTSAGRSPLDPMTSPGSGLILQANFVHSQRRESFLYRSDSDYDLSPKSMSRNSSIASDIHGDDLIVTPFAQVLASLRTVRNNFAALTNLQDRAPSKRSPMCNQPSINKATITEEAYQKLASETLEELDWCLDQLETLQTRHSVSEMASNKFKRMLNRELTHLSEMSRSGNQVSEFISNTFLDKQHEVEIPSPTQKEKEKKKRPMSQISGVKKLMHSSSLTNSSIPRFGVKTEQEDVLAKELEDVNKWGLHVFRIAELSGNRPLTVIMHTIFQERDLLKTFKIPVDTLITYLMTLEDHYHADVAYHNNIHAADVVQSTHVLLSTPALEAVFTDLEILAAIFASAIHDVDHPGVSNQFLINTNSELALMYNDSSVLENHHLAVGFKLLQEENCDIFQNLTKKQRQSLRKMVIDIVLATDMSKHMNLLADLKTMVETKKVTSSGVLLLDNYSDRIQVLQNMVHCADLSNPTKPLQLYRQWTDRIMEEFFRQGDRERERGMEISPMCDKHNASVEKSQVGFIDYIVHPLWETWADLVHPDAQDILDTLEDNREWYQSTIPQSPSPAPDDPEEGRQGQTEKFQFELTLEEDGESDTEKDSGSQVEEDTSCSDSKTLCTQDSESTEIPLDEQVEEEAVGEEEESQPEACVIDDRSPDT
Summary of the method: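 Commercially sourced PDE4D (0.5 ng) was preincubated 15 min with compound or DMSO vehicle, then incubated 1 h with cAMP substrate. The reaction was halted with stop solution, and detection reagent was added for 10 min in the dark. Luminescence (RLU) was read, and % inhibition = (vehicle RLU − inhibitor RLU)/vehicle RLU × 100.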

[3] = target: T1, 3',5'-cyclic-AMP phosphodiesterase 4B

| Compound | inhibition [1] [%] | inhibition [2] [%] | IC50 [3] [µM] |
| --- | --- | --- | --- |
| CC1(C)Cc2cnn(-c3ccc(F)cc3)c2-c2cc([N+](=O)[O-])ccc21 | 66.8 | – | – |
| CC(C)n1ncc2c1-c1cc(Br)ccc1C(C)(C)C2 | 56.8 | – | – |
| Cc1ccc(-n2ncc3c2-c2cc([N+](=O)[O-])ccc2C(C)(C)C3)cc1 | 68.2 | – | – |
| CC1(C)Cc2cnn(-c3ccccc3)c2-c2cc(Br)ccc21 | 76.2 | 50 | 4.57 |
| Cc1ccc(-n2ncc3c2-c2cc(Br)ccc2C(C)(C)C3)cc1 | 64.9 | – | – |
| CC1(C)Cc2cnn(-c3ccc(Br)cc3)c2-c2cc(Br)ccc21 | 60.3 | – | – |
| CC1(C)Cc2cnn(-c3ccc(C(F)(F)F)cc3)c2-c2cc(Br)ccc21 | 42.2 | – | – |
| CC1(C)Cc2cnn(-c3ccccc3)c2-c2cc([N+](=O)[O-])ccc21 | 72.1 | 55.8 | – |
| CC1(C)Cc2cnn(-c3ccc(F)cc3)c2-c2cc(NS(=O)(=O)c3ccccc3)ccc21 | 75.6 | – | – |
| CC1(C)Cc2cnn(C(C)(C)C)c2-c2cc(Br)ccc21 | 71.4 | 41.7 | – |
| CC1(C)Cc2cnn(-c3ccc(Cl)cc3)c2-c2cc(Br)ccc21 | 68.1 | – | – |
| Cc1cccc(-n2ncc3c2-c2cc([N+](=O)[O-])ccc2C(C)(C)C3)c1C | 72.7 | 54.9 | – |
| CC1(C)Cc2cnn(-c3ccc(F)cc3)c2-c2cc(Br)ccc21 | 72.2 | 65.4 | – |
| CC1(C)Cc2cnn(-c3ccc(F)cc3)c2-c2cc(NS(C)(=O)=O)ccc21 | 75.1 | – | – |
